M4 ag – CHRM4 agonism in calcium assay | CHO-K1 hM4/Gqi5, Fluo-8 calcium fluorescence; vehicle 0%, full acetylcholine response 100% | activation, % at 3 µM | 360,000 tested, 0.14% active | AID 624127;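 active = activation above the run mean over all test wells plus 3 SD, cut at about 32% in these data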;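 note: peak over basal fluorescence ratio per well then scaled between controls; 0% = DMSO wells and 100% = acetylcholine at EC100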
Target sequence (P08173 whole entry, looked up): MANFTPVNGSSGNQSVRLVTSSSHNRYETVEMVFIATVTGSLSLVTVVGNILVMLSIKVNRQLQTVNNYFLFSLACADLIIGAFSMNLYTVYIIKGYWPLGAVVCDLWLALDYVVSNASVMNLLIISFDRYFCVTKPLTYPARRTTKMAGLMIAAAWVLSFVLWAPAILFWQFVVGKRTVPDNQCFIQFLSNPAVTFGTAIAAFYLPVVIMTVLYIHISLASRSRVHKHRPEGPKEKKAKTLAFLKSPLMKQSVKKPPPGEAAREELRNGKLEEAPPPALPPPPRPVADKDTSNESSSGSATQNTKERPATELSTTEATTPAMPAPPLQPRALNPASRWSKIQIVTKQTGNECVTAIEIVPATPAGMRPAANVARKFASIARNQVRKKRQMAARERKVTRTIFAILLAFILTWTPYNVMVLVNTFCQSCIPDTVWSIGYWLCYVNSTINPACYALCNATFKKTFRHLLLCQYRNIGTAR
CHRM4 antagonist – antagonists of human muscarinic M4 receptor (CHRM4); P08173; CHO-hM4 cells, ACh EC80, Fluo-8 calcium fluorescence; inhibition, % at 3 µM; 360,000 tested, 0.73% active;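 active = inhibition above its plate's cutoff, the mean inhibition of sample wells plus 3 SD, cut at about 27% in these data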;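 note: 0% = acetylcholine EC80 with DMSO and 100% = DMSO without agonist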
CHRM5 antagonist – CHRM5 antagonism in calcium assay; P08912; CHO-hM5 cells, Fluo-8 calcium fluorescence, ACh EC80; inhibition, % at 3 µM; 360,000 tested, 0.59% active; AID 624040;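 active = inhibition above a per-plate cutoff, the mean of that plate's test compounds plus 3 SD, cut at about 27% in these data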;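 note: 0% = acetylcholine EC80 with DMSO and 100% = DMSO without agonist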
M4 PAM – CHRM4 positive allosteric modulation; P08173; 360,000 tested, 0.4% active; activation, % at 3 µM; CHO-K1 hM4/Gqi5, Fluo-8 calcium fluorescence, ACh EC20; 0% = ACh EC20, 100% = maximal ACh; AID 624126;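 active = activation above its plate's cutoff, the mean activation of sample wells plus 3 SD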
M5 PAM – positive allosteric modulators of human muscarinic M5 receptor. AID 624038. activation, % at 3 µM. 360,000 tested, 0.3% active. P08912. CHO-K1 hM5, Fluo-8 calcium, ACh EC20 PAM; 0% = ACh EC20, 100% = ACh EC100;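 active = activation above the run cutoff, the mean activation of all test compounds plus 3 SD, cut at about 18% in these data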
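System: CHO-K1 hM5 cells. Reagent: acetylcholine, EC20 level. Compound dosing: single dose, 3 µM nominal final test concentration. Timing: Post-acetylcholine fluorescence recording 140 s. Detection: Fluo-8 calcium fluorescence. Read-out: % activation, ACh-normalized. Benchmarks: ACh EC20 and EC100 wells. Repeats: singlicate, one well per test compound.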
M5 ag – agonists of human muscarinic M5 receptor (CHRM5); 360,000 tested, 0.19% active; CHO-K1 hM5 cells, Fluo-8 calcium fluorescence; 0% DMSO wells, 100% maximal acetylcholine response; activation, % at 3 µM; P08912;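 active = activation above the run's mean over test compounds plus 3 SD, cut at about 23% in these data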;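 note: signal is peak over basal fluorescence ratio across the kinetic read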
* marks the source's active call; other numbers are inactive results. Only some compounds are listed: those with a hit (about 1.9% of all), similar ones and a draw of the others.

SMILES	M4 ag	CHRM4 antagonist	CHRM5 antagonist	M4 PAM	M5 PAM	M5 ag
CCc1ccc(C(C)NC(=O)c2ccc3c(c2)OCO3)cc1 (centres undefined)	2	7	12	-5	-2	-3
CCCc1ncc(C(O)(c2ccccc2)c2ccccc2)n1C	2	62*	59*	-18	-20	-11
O=C1c2cccc3c(O)ccc(c23)C(=O)N1Cc1ccccc1	178*	47*	56*	-28	-34	173*
CCC(C)CCN1C(N(C)C)=NC[C@@H]1C (some centres undefined)	1	39*	8	5	-9	-6
Cc1ccccc1SCC(=O)OCC(=O)Nc1sccc1C(N)=O	19	31*	40*	-12	-19	9
CCc1ccc2[nH]c(=O)c(C(c3nnnn3Cc3ccc(OC)cc3)N3CCOCC3)cc2c1 (centres undefined)	2	5	-1	39*	-4	1
CN(C(=O)CSc1nnc(C(F)(F)F)n1C)c1c(N)n(Cc2ccccc2)c(=O)[nH]c1=O	0	0	9	-2	-2	-1
CCc1ccc(C(=O)NNC(=O)C2CC(=O)N(Cc3ccccc3)C2)cc1 (centres undefined)	0	-7	1	3	1	-1
COc1ccc(/C=C2\SC(=S)N(CCCC(=O)N3CCN(C)CC3)C2=O)cc1	10	-9	11	-3	33*	6
CCCn1ncc(CN2CCCC(C(=O)c3cccc(OC(C)C)c3)C2)c1C (centres undefined)	1	66*	15	-51	-25	-19
Cc1ccccc1C(=O)NNC(=S)NC(=O)c1ccccc1	41*	1	7	-5	-17	23
CCOC(=O)CSc1nc(NC#N)nc(N(CC)CC)n1	0	-13	-18	2	19*	0
COc1ccc(NC2CCCN(C(=O)c3ccc(OC)cc3OC)C2)cc1 (centres undefined)	11	31*	1	-2	11	0
Nc1c(C(=O)N2CCCCC2)sc2nc3c(cc12)CCCC3	0	-2	-3	-3	0	-2
CN1CCN(c2ccc(S(=O)(=O)N3CCOCC3)cc2NC(=O)COc2ccc(C#N)cc2)CC1	2	-8	6	13	10	-1
CC[C@H](C)[C@H]1CNC(=S)N1CC1CCN(CCC23CC4CC(CC(C4)C2)C3)CC1	2	67*	18	-15	-19	-3
CN(C(=O)c1cccc(NC(=O)Cc2ccc(NC(=O)C3CCN(C(=O)C4CC4)CC3)cc2)c1)C1CCC1	-1	-3	-4	1	3	1
COc1ccc2c(c1)N(C[C@H](C)CN(C)C)c1ccccc1S2	9	54*	60*	-17	-19	0
Cc1cc(C)nc(Nc2ncc(O)n2-c2ccccc2)n1	1	9	2	-7	1	0
CCN(CC)S(=O)(=O)c1ccc(N2CCOCC2)c(NC(=O)c2ccc3ccccc3c2)c1	1	-4	4	13	1	1
CCN(CC)c1ccc2cc(C=O)c(=O)oc2c1	18	10	5	-1	-19	29*
COc1cc2c(cc1OC)C(=O)N1[C@H]3c4ccccc4OC[C@@H]3[C@H](c3ccccc3)[C@]1(C)C(=O)N2	3	-4	11	8	-2	2
O=C(COC(=O)c1ccc[nH]c1=O)NC1CC1	1	8	-1	-2	8	2
Cc1cc(C)cc(-n2c(=O)c3sccc3n(CC(=O)NCc3ccco3)c2=O)c1	0	23	6	28	22*	-1
CC(=O)c1ccccn1	1	-10	3	1	0	2
O=C(NCCN1CCC(n2c(=O)[nH]c3ccccc32)CC1)C(c1ccccc1)c1ccccc1	5	16	37*	-12	-24	-4
CCNc1nc(NC(C)(C)C)nc(N2CCCCC2)n1	2	45*	61*	-21	-22	-10

Screens deposited in PubChem by The Scripps Research Institute Molecular Screening Center.
